Most compounds without a hit are left out; they make up all but 3.3% or so of the library.
CendR NRP1 mod – NRP-1/CendR interaction modulation; O14786; FAM-RPARPAR peptide binding to NRP-1, fluorescence polarization; inhibition, % at 25 µM; hit rate 0.85% among 360,000; AID 602438;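 active means inhibition or corrected inhibition above about 18%, plus a signal ratio from 0.5 to 1.5, limit read from the data, passing the limit was not always enough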
m5-HT2A agonist – activates the mouse 5-HT2A serotonin receptor. CHO-K1 mHTR2A beta-arrestin complementation, luminescence; percent of 30 µM serotonin response. activation, % at 7.6 µM. P35363. hit rate 0.66% among 360,000;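 active means activation above a run cutoff, the mean activation of all tested compounds plus 3 SD, cut at about 14% in these data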;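 further: 0% = plate median of compound wells and 100% = 30 µM serotonin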
sPLA2-III inh – Blocks human group III sPLA2 activity; QFRET BODIPY PC-A2 liposome hydrolysis, fluorescence; inhibition, % at 12.2 µM; hit rate 0.56% among 370,000; AID 743126;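 active means inhibition above mean plus 3 SD of compounds lying within the high and low control bounds, cut at about 19% in these data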;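 further: 0% = median of test compound wells and 100% = no enzyme DMSO wells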
Arr AP2 block – inhibitors of human beta-arrestin and AP2 interaction; FITC-arrestin peptide / GST-AP2 beads, flow cytometry; AP2 beta2 appendage carries R879A mutation; inhibition, % at 10 µM; hit rate 0.31% among 340,000; AID 504490;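 active means inhibition above a set limit, near 3 SD of compounds lacking own fluorescence, cut at about 54% in these data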;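 further: plate controls were DMSO wells for no effect and 5 µM unlabelled arrestin peptide for full effect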
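Test system: GST-tagged AP2 beta2-adaptin appendage (R879A) on 4 µm glutathione beads; also added: fluorescein-tagged arrestin peptide at 50 nM final; timing: 12 min plus 1 h, RT; signal: flow cytometry, FL1 (488/535 nm); read-out: percent drop in bead-associated FITC signal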
M18AAP inhibitor – PfM18AAP enzyme inhibition | recombinant PfM18AAP, H-Glu-NHMec fluorogenic cleavage | inhibition, % at 7.35 µM | hit rate 1.2% among 290,000 | AID 1822;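 active means inhibition above the campaign mean inhibition over all tested compounds plus 3 SD, cut at about 28% in these data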;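 further: 0% = plate median of test compound wells and 100% = 2 mM ZnCl2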
Hep lipid drop – modulators of hepatic lipid droplet formation; AML12 mouse hepatocytes, oleate lipid droplets, BODIPY imaging; inhibition, % at 6.5 µM; hit rate 0.4% among 240,000;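 active means lipid droplet intensity inhibited by at least 50%, with more than 500 cells counted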
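System: AML12 hepatocytes (mouse). Probe or stimulus: oleic acid at 100 µM to induce lipid droplet formation. Times: overnight treatment with compound plus oleate. Detection: Image-based BODIPY and DAPI two-channel analysis. Evaluation: percent inhibition of filter-corrected integrated lipid droplet intensity per well.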
Arr-AP2 CP1 – inhibitors of human beta-arrestin and AP2 interaction; shares compounds with Arr AP2 block; GST-AP2 beads, FITC arrestin peptide binding, flow cytometry; GST-fused beta2-adaptin appendage, R879A mutant; inhibition, % at 10 µM; hit rate 2% among 1,300; AID 504908;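 active means inhibition above a set limit, roughly 3 SD of non-fluorescent compound noise, cut at about 38% in these data; inactive means inhibition at or below that limit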;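 further: loss of bead fluorescence from 50 nM FITC arrestin peptide bound to appendage; 0% = negative control wells and 100% = excess unlabelled arrestin peptide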
Target sequence (P63010 whole entry, looked up, the tested form may be a part, one chain of several): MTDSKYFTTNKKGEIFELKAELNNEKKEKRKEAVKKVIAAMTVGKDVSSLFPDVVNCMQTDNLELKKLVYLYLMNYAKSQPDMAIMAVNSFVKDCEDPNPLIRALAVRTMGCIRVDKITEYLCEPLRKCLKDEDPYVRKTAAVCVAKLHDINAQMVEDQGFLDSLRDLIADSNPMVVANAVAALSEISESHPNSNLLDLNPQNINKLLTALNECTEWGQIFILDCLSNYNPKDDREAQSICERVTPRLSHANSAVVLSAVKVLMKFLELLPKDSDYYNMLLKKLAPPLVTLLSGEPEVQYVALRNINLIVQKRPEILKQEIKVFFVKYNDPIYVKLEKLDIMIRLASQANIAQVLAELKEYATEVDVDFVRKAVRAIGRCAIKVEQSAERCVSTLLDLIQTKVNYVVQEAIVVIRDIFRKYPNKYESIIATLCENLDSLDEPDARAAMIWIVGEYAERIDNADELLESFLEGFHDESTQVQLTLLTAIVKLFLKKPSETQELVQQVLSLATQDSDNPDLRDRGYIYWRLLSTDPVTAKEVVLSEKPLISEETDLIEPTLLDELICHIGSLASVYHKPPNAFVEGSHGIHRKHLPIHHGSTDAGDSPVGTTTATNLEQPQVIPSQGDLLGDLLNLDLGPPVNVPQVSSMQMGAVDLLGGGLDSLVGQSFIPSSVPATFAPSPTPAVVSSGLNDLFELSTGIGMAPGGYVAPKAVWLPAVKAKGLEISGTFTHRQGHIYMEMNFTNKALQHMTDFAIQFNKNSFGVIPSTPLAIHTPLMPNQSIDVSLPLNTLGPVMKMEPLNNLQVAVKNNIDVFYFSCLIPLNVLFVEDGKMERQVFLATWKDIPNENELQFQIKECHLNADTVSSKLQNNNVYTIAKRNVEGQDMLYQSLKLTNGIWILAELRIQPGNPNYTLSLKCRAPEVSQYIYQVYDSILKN
GST GSH counter – disrupts GST binding to glutathione beads, arrestin-AP2 artifact | hit rate 2% among 1,300 | shares compounds with Arr AP2 block | inhibition, % at 10 µM | GST-fluorescein binding to GSH beads, fluorescence, counter-screen;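 active means inhibition above 50%, about 3 SD of the inhibition seen with non-fluorescent compounds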;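 further: fluorescein maleimide labelled GST captured on 4 micron glutathione beads; higher means more loss of bead fluorescence from quenching or blocked binding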
Numbers without * were called inactive; x = no result shown.

SMILES | CendR NRP1 mod | m5-HT2A agonist | sPLA2-III inh | Arr AP2 block | M18AAP inhibitor | Hep lipid drop | Arr-AP2 CP1 | GST GSH counter
O=C(O)C(c1ccccc1)C1(O)CC2CCC1C2 (stereo not given) | -7 | 1 | -7 | -1 | x | x | x | x
O=C(O)C1CC(Br)C(Br)CC1C(=O)O (stereo not given) | -12 | -1 | 1 | x | x | x | x | x
Cn1c2ccccc2c2ccc3c(c21)C(=O)C=CC3=O | -23 | 4 | 2 | 70* | x | x | 55* | 2
Cc1ccc(Oc2coc3cc(OC(=O)c4cccs4)ccc3c2=O)cc1 | 9 | 2 | -3 | 9 | -13 | x | x | x
CN(C)C(CNC(=O)CNC(=O)c1ccc2ccccc2c1)c1ccccc1 (stereo not given) | -7 | -10 | 2 | 59* | 3 | -6 | 14 | 0
CCOc1ccccc1C(=O)Nc1cc2c(cc1N1CCCC1)n(CC)c(=O)n2CC | 6 | -4 | 2 | 15 | 12 | 0 | 1 | 0
Cn1cc(P(=S)(N2CCOCC2)N2CCOCC2)cc1P(=O)(N1CCOCC1)N1CCOCC1 | 2 | 3 | 7 | 7 | 23 | 4 | x | x
O=C(NCc1cccnc1)c1cc(C2CCCN(C(=O)c3ccccn3)C2)on1 (stereo not given) | -7 | 4 | 16 | x | x | x | x | x
O=C(NC1CC1)c1cccc2c1C(=O)c1ccc(N3CCC(Cc4ccccc4)CC3)cc1S2(=O)=O | -140 | 3 | -3 | 3 | x | x | x | x
COc1cc2c(cc1NC(=O)CSc1ccccc1)oc1ccccc12 | -12 | -7 | -7 | 0 | 8 | -5 | -8 | -4
O=C(NCc1ccccc1)[C@@H]1CCCN1C(=O)[C@H]1CCCN1C(=O)c1cc(F)cc(F)c1 | x | x | 10 | x | x | x | x | x
CC(C)Oc1cccc(C(=O)Nc2ccc(Br)cc2F)c1 | -9 | 0 | 6 | 13 | 1 | 9 | x | x
O=C(c1ccco1)N(Cc1cc2ccccc2[nH]c1=O)C1CCCCC1 | 0 | -4 | -2 | 79* | -7 | -4 | 17 | -9
COc1ccc(C(=O)Nc2cc3c(cc2N2CCCCC2)n(C)c(=O)n3C)cc1OC | 4 | -5 | 0 | x | 5 | -12 | -5 | x
CC(C)(C)c1ccccc1OCC(=O)NCc1ccccc1 | 0 | -4 | -4 | 64* | -6 | -18 | 4 | -8
CN(C(=O)COC(=O)C1CSC2(C)CCC(=O)N12)c1ccccc1 (stereo not given) | 2 | -4 | 4 | 22 | x | x | 9 | 2
CCOC(=O)[C@]12CCCCC/C=C\1N(CCc1ccc(Cl)cc1)C(=O)[C@H]2CC(=O)NCc1cccc2ccccc12 | x | x | -5 | x | x | x | x | x
CCOC(=O)N1CCN(S(=O)(=O)c2ccc(Cl)cc2)CC1 | 9 | 9 | 7 | 66* | -1 | 2 | -5 | -6
COc1ccc(NC(=S)N2CCCC(c3nc4ccc(C)cc4[nH]3)C2)cc1 (stereo not given) | 10 | -1 | 8 | 57* | 6 | -2 | -10 | -3
COc1cc(CC(=O)OCC(=O)N2CCCCC2)cc(OC)c1OC | 9 | 6 | -1 | 58* | -10 | -1 | 1 | -5
COc1ccc(-c2nc(NC(=O)Cn3cnnn3)sc2C)cc1 | 5 | -3 | -1 | -19 | 7 | 14 | x | x
C[C@H](NC(=O)c1[nH]cnc1C(=O)Nc1cccc(Cl)c1)c1ccccc1 | 2 | -1 | -3 | -1 | x | x | x | x
CCOC(=O)C1=C(COC(=O)C(C)(C)Oc2ccc(Cl)cc2)NC(=O)NC1C (stereo not given) | 3 | 6 | -7 | 19 | x | x | -6 | -5
COC(=O)c1cc(N/C(N)=N/c2nc(C)cc(C)n2)cc(C(=O)OC)c1 | -6 | 1 | 1 | x | x | x | x | x
CCOc1ncccc1C(=O)OCC(=O)c1c(N)n(C)c(=O)n(C)c1=O | -6 | 2 | 10 | 5 | -2 | x | -8 | 0
SMILES | CendR NRP1 mod | m5-HT2A agonist | sPLA2-III inh | Arr AP2 block | M18AAP inhibitor | Hep lipid drop | Arr-AP2 CP1 | GST GSH counter
CCN(c1cccc(C)c1)S(=O)(=O)c1csc(C(N)=O)c1 | 6 | 3 | -2 | -23 | 3 | x | x | x
S=c1nc(C2CC2)n(-c2ccccc2)[nH]1 | -10 | 2 | 8 | 11 | 13 | -11 | x | x
Nc1ccc(C(=O)Nc2nc3ccccc3s2)cc1 | 2 | 0 | 0 | 12 | 3 | 1 | x | x
CC1CCC(NC(=O)C2CCC(CNS(=O)(=O)c3ccc4c(c3)C(C)(C)C(=O)N4C)CC2)CC1 (stereo not given) | 5 | 4 | 0 | x | x | x | x | x
CCOC(=O)[C@]12CCCC=C1N(CCC1=CCCCC1)C(=O)[C@H](CC(=O)NCc1ccccc1)C2 | 12 | -3 | -16 | x | x | x | x | x
Cc1ccc(CNCCNCCO)s1 | 13 | -4 | 4 | 10 | 0 | -2 | x | x
Cc1cc(C)nc(NC(=NCCc2c[nH]c3ccccc23)NC(=O)c2ccco2)n1 | 1 | -2 | -38 | 83* | -1 | x | -17 | 1
COc1ccccc1/C=C/CN1CCOCC1 | 7 | 6 | x | 5 | -3 | -2 | x | x
O=C(NCc1nnc2c(C(F)(F)F)cc(Cl)cn12)c1cccs1 | 8 | 1 | 5 | 56* | 14 | 0 | 14 | -2
O=C1C=CC(=O)c2c(O)c(N3CCN(CCOCCO)CC3)c(Br)c(O)c21 | 65* | -4 | -18 | 69* | x | x | 52* | 20
COc1ccc(CCNCC(O)Cn2c3ccccc3c3ccccc32)cc1OC (stereo not given) | 12 | -2 | -26 | 58* | 0 | -3 | 1 | 4
CC1CCN(c2nc(-c3cccnc3)nc3scc(-c4ccccc4)c23)CC1 | -9 | 1 | 2 | 3 | -1 | -100 | x | x
CCOC(=O)C1=C(COC(=O)Cc2ccccc2)NC(=O)NC1C (stereo not given) | 22 | 9 | -1 | 9 | 4 | -4 | 20 | -8
COc1cc2c(cc1OC)C(=O)CCS2 | 31* | -4 | 6 | 75* | 2 | -5 | 12 | -4
